The results in this text go back to paper PMC6210075 (ACS Omega, 2018).

Structures are written as SMILES. In brackets after ≈: the same amount, converted by molar mass.

The nature of one series: Water solubility. The format is physicochemical. Particulars: DI water, 37 °C, thermodynamic from solid. An outline of the steps:
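2–5 mg of solid was shaken in water for 2 days at 37 °C. The solution was filtered through PTFE, diluted twofold in MeOH containing 15 nM B-12, and quantified by LC/MS/MS.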

A further series has as its target T1, FAAH (Mus musculus, UniProt O08914).
T1 sequence (O08914 1-579): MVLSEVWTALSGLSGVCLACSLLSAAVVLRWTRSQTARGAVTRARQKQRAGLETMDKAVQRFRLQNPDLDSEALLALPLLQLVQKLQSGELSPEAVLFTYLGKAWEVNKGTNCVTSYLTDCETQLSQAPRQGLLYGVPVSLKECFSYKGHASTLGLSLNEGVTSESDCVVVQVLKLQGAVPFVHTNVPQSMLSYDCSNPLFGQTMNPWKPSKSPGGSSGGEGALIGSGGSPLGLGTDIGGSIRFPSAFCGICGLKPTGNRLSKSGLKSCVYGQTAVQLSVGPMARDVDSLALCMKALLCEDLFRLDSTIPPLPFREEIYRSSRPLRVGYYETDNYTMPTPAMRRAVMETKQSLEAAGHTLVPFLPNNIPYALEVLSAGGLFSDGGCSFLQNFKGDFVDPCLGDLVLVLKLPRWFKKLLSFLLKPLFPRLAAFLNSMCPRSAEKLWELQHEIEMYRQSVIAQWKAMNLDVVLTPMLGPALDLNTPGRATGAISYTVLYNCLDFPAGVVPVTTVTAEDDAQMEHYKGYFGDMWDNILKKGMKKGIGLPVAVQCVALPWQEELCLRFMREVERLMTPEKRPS
The series is classed as in vivo. Particulars: mice, 1 mg/kg i.p. in DMSO, 4 h after dosing. The essentials:
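Male Swiss Webster mice got test compound in 20 μL DMSO i.p. and were killed 4 h later. Tissue was homogenized about fivefold by weight in 20 mM phosphate, pH 7.4, 5 mM EDTA, then diluted 1000-fold (liver) or 100-fold (brain) in 100 mM phosphate, pH 8.0, 0.1% BSA. OMP (100 μM final) hydrolysis was read by fluorescence (303/394 nm) for 10 min, normalized to BCA protein, and expressed as % of vehicle.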

The target in another series is T2, sEH (Mus musculus, UniProt P34914).
T2 sequence (P34914 1-554): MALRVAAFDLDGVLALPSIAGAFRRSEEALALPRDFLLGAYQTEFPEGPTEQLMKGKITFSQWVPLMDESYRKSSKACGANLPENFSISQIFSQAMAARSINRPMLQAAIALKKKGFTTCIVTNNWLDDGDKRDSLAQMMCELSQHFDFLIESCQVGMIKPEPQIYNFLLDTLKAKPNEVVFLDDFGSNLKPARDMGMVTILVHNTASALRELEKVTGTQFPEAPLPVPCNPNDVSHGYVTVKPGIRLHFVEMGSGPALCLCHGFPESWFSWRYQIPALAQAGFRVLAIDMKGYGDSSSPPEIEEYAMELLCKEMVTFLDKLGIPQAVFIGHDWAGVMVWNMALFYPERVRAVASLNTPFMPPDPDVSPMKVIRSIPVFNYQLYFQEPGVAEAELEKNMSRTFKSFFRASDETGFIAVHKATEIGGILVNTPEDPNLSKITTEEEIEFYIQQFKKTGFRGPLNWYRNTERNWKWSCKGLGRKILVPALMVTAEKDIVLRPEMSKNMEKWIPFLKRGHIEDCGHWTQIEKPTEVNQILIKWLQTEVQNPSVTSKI
Nature of the series: In vivo target engagement: residual sEH activity. As to conditions: mice, 1 mg/kg i.p. in DMSO, 4 h after dosing.

For a further series, the target named is T3, human CES2 (Homo sapiens, UniProt O00748).
T3 sequence (O00748 27-559): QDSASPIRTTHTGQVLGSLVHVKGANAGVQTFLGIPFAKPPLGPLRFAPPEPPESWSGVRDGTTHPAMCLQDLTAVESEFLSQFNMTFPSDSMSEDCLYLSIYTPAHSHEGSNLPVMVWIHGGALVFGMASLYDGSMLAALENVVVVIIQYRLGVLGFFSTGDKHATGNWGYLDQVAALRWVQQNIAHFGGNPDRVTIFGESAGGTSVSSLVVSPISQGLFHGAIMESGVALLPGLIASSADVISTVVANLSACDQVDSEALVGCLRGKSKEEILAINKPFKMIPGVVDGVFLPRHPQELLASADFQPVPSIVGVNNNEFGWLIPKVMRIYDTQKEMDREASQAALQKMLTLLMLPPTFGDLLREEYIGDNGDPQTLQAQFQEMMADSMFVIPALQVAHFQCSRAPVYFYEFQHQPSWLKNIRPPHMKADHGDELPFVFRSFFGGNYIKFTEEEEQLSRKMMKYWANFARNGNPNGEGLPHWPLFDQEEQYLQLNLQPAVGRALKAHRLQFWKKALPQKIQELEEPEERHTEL
In words: Esterase assay, CES2. The series is classed as biochemical. An outline of the steps:
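Crude recombinant human CES2 extract was used with 5 min inhibitor preincubation in 0.1 M sodium phosphate, pH 8, 0.1 mg/mL BSA, 2% final DMSO. Substrate was cyano(6-methoxynaphthalen-2-yl)methyl acetate (50 μM final). […] Triplicates.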

On to `O=C(Nc1ccc(C(F)(F)F)cc1F)N1CCC(Cc2cccc(Oc3ccc(C(F)(F)F)cn3)c2)CC1` [compound 18], for which the solubility at 2 days in the series “Water solubility” was determined as 2.8 nM (≈ 1.52 ng/mL).
Turning to `O=C(Nc1cccnc1)N1CCC(Cc2cccc(Oc3ccc(C(F)(F)F)cn3)c2)CC1` [PF-3845, reference compound], the “residual brain FAAH activity, % of control” value on FAAH (brain) was determined as 0.2 ± 0.1%. Also, on FAAH (liver), the “residual liver FAAH activity, % of control” value is given as 22 ± 2%. Moreover, the “residual brain sEH activity, % of control” value on sEH stood at 63 ± 14%. Further, on human CES2, 1100 nM corresponded to half-maximal inhibition (IC50).
